Here are results for six molecules from ChEMBL document CHEMBL1129495, “Highly selective bradykinin agonists and antagonists with replacement of proline residues by N-methyl-D- and L-phenylalanine” (J Med Chem, 1996).

Experiment [1] in a line: Selectivity for rat uterus is expressed as the ratio RUT/GPI. Format: functional. The procedure, abridged:
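Ratio of agonist activity (percent of BK) in estrus rat uterus to that in guinea pig ileum, both from isotonic contraction assays using the Schild 4-point method.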

A short description of experiment [2]: Inhibitory activity against high binding affinity binding site of Bradykinin receptor in rat uterus membrane was reported. Format: cell membranes. The essentials: (§1)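 Fresh rat myometrial or guinea pig ileum membranes (0.3–0.5 mg protein) incubated 30 min at 4 °C with 0.05 nM [3H]BK and increasing peptide concentrations. Buffer: 25 mM TES pH 6.8, 1 µM captopril, 1 mM DTE, bacitracin, BSA. Samples filtered on PEI-treated GF/C and counted. High- and low-affinity IC50s from Tobler–Engel analysis; duplicates.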

The species named for experiment [3] is Rattus norvegicus. The experiment in a line: Agonistic activity was evaluated in Estrus Rat Uterus Assay. Format: functional. The essentials:
(§2)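 Uteri from female Wistar rats (180–200 g) given diethylstilbestrol 100 µg/kg sc 16 h before use. Distal horns held in de Jalon solution at 28 °C under 0.5 g resting tension, with isotonic contractions recorded. BK was dosed every 4 min and left in the bath 45 s. Agonist activity by Schild 4-point method, expressed as percent of BK activity.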

For experiment [4], the species on record is Cavia porcellus. The experiment in a line: (§3) Antagonistic activity was evaluated in Guinea pig ileum assay. Format: functional. Further details: scale not given: the % may be the effect or the level left. The procedure, abridged: (§4)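 Guinea pig terminal ileum in Tyrode at 37 °C under 0.5 g tension, isotonic recording. Analog added 5 min before a cumulative BK dose–response curve (maximum at 0.3 µM BK). pA2 is the negative log of the antagonist concentration that reduces the effect of a double BK dose to that of a single dose. Means of 3–7 determinations.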

For experiment [5], the species on record is Cavia porcellus. The experiment in a line: Antagonistic activity was evaluated in Guinea pig lung strip assay. Format: functional. On the set-up: scale not given: the % may be the effect or the level left. The essentials:
(§5)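 Lower-lobe lung strips (2–3 mm) from guinea pigs (400–600 g) in Krebs–Henseleit at 37 °C under 1 g load, with isometric tension recorded. After 1 h equilibration, peptide was given 5 min before an ED50 dose of BK. Cumulative BK curves covered 0.01–10 µM. pA2 by the van Rossum method.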

Experiment [6] can be described thus: Inhibitory activity against low binding affinity binding site of Bradykinin receptor in rat uterus membrane was reported. The experiment is classed as cell membranes. The essentials: as §1
Experiment [7] is described as follows: Inhibitory activity against low binding affinity binding site of Bradykinin receptor in guinea pig ileum was reported. Format: tissue-based, Cavia porcellus. The procedure, abridged:
as §1

Experiment [8] can be described thus: Inhibitory activity against low affinity binding site of Bradykinin receptor in guinea pig ileum. Conditions: Cavia porcellus. The experiment is classed as tissue-based. The essentials: as §1
Experiment [9] is described as follows: Inhibitory activity against low affinity binding site of Bradykinin receptor in rat uterus membrane was reported. Format: cell membranes. The procedure, abridged: as §1
Experiment [10] can be described thus: Inhibitory activity against high affinity binding site of Bradykinin receptor in rat uterus membrane was reported. Format: cell membranes. The essentials: as §1
Experiment [11] can be described thus: Inhibitory activity against high affinity binding site of Bradykinin receptor in guinea pig ileum was reported. The following applies: Cavia porcellus. Format: tissue-based. The essentials: as §1
The species entered for experiment [12] is Cavia porcellus. The experiment in a line: Antagonistic activity expressed as pA2 in Guinea pig lung strip assay. The experiment is classed as functional. The following applies: read-out: pA2 (converted). The procedure, abridged: as §5
For experiment [13], the species on record is Cavia porcellus. The experiment is described as §3. Format: functional, organism-based. The following applies: read-out: pA2 (converted). The essentials:
as §4

The species entered for experiment [14] is Cavia porcellus. The experiment in a line: Agonistic activity against selectivity for smooth muscle contraction in guinea pig ileum. Format: functional, Muscle tissue. The procedure, abridged: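 Isolated terminal ileum (1.5 cm) from guinea pigs fasted 16 h, in Tyrode at 37 °C. Isotonic contractions recorded under 0.5 g resting tension. Agonist activity measured by Schild 4-point method against BK doses of 1 and 2 nM, expressed as percent of BK activity.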

For experiment [15], the species on record is Rattus norvegicus. Nature of the experiment: Agonistic activity against selectivity for smooth muscle contraction in rat uterus. The experiment is classed as functional, Muscle tissue. The essentials:
as §2

The species named for experiment [16] is Cavia porcellus. Nature of the experiment: Compound was tested for agonist activity for contraction of guinea pig ileum; the negative logarithm of ED50 (pD2) was estimated.
Experiment [17] is filed under the species Rattus norvegicus. The experiment in a line: Compound was tested for agonist activity for contraction of rat uterus, the negative logarithm of ED50 (pD2) was estimated.

Square brackets hold non-standard residues; d marks the D form. Peptide text beside a SMILES is read from it.

Usually IC50 stands for the concentration at which inhibition is half-maximal.

As to `CN(C(=O)[C@H](CO)NC(=O)[C@H](Cc1cccs1)NC(=O)CNC(=O)[C@@H]1CC(O)CN1C(=O)[C@@H]1CCCN1C(=O)[C@@H](N)CCCN=C(N)N)[C@H](Cc1ccccc1)C(=O)N[C@@H](Cc1ccccc1)C(=O)N[C@@H](CCCN=C(N)N)C(=O)O` (stereo partly drawn), the Ratio in experiment [1] came to 4000. Further, the concentration for half-maximal inhibition (IC50) in experiment [2] came out at 0.49 nM; in experiment [6], 65 nM; in experiment [7] it was 29 nM. Further, the figures for the Activity in the experiment listed under Rattus norvegicus [3], in the experiment filed under Cavia porcellus [4] and in the experiment listed under Cavia porcellus [5] were 89%, 0.02% and 0.04%, respectively.
Turning to `CN(C(=O)[C@H](CO)NC(=O)[C@H](Cc1ccccc1)NC(=O)CNC(=O)[C@@H]1CCCN1C(=O)[C@@H]1CCCN1C(=O)[C@@H](N)CCCN=C(N)N)[C@H](Cc1ccccc1)C(=O)N[C@@H](Cc1ccccc1)C(=O)N[C@@H](CCCN=C(N)N)C(=O)O`, the Ratio in experiment [1] is reported as 300. For the same molecule, the IC50 in experiment [8] is 132 nM; in experiment [9], 4.8 nM; in experiment [10], 0.11 nM; in [11], 1 nM. For the same molecule, the Activity in the experiment filed under Rattus norvegicus [3] is recorded as 136%; in the experiment filed under Cavia porcellus [4], 0.04%; in the experiment filed under Cavia porcellus [5], 1.4%.
As to `CN(C(=O)[C@@H]1CCCN1C(=O)[C@@H](N)CCCN=C(N)N)[C@@H](Cc1ccccc1)C(=O)NCC(=O)N[C@@H](Cc1ccccc1)C(=O)N[C@@H](CO)C(=O)N1CCC[C@H]1C(=O)N[C@@H](Cc1ccccc1)C(=O)N[C@@H](CCCN=C(N)N)C(=O)O`, the IC50 in experiment [8] worked out at 8000 nM; in [9], 375 nM; in experiment [10], 0.2 nM; in experiment [11], 2.6 nM. Moreover, the Activity was determined as 0.03% in the experiment listed under Rattus norvegicus [3], 0.05% in the experiment filed under Cavia porcellus [4] and 0.03% in the experiment filed under Cavia porcellus [5].
Regarding `CN(C(=O)[C@@H](N)CCCN=C(N)N)[C@@H](Cc1ccccc1)C(=O)N1CCC[C@H]1C(=O)NCC(=O)N[C@@H](Cc1ccccc1)C(=O)N[C@@H](CO)C(=O)N1CCC[C@H]1C(=O)N[C@@H](Cc1ccccc1)C(=O)N[C@@H](CCCN=C(N)N)C(=O)O`, the IC50 in experiment [8] amounted to 25 nM; in experiment [9], 232 nM; in experiment [10] it was 3.5 nM; in experiment [11] it was 1 nM. Moreover, the Activity in the experiment filed under Rattus norvegicus [3] is on record as 35%; in the experiment listed under Cavia porcellus [4], 4%; in the experiment filed under Cavia porcellus [5] it was 1.4%. The Kb in the experiment filed under Cavia porcellus [12] was 2570 nM.
Turning to `NC(N)=NCCC[C@H](NC(=O)[C@H](Cc1ccccc1)NC(=O)[C@@H](Cc1ccccc1)NC(=O)[C@H](CO)NC(=O)[C@H](Cc1ccccc1)NC(=O)CNC(=O)[C@@H]1CCCN1C(=O)[C@@H]1CCCN1C(=O)[C@@H](N)CCCN=C(N)N)C(=O)O` (H-RPPGFS[dF]FR-OH), the IC50 in experiment [2] was found to be 6.6 nM; in experiment [6], 3.5 nM; in experiment [7], 14 nM. Moreover, the Activity is recorded as 1.7% in the experiment listed under Rattus norvegicus [3] and 0.9% in the experiment filed under Cavia porcellus [5]. For the same molecule, the Kb in the experiment listed under Cavia porcellus [13] was 2750 nM.
In the case of H-RPPGFSPFR-OH [BRADYKININ], in experiment [1], the Ratio worked out at 1. The IC50 in [8] is 1.75 nM; in [9], 1 nM; in experiment [10] it was 0.01 nM; in experiment [11] it was 0.01 nM. For the same molecule, the Activity in the experiment filed under Rattus norvegicus [3], in the experiment listed under Cavia porcellus [4], in the experiment filed under Cavia porcellus [14], in the experiment listed under Rattus norvegicus [15] and in the experiment filed under Cavia porcellus [5] was 100% each time. For the same molecule, the pD2 in the experiment listed under Cavia porcellus [16] is on record as 7.4; in the experiment filed under Rattus norvegicus [17], 7.9.
